Reference: ChEMBL document CHEMBL1129461 (J Med Chem, 1996)
pIC50: −log10 of the molar value.

Experiments:
[1] = target: T1, Protein kinase C beta type (Homo sapiens, UniProt P05771); test: Evaluated against recombinant human Protein kinase C beta 1
Method in brief: (§1)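 Recombinant human PKC isozymes expressed in SF9 cells via baculovirus, partly purified (50–90%). 32P transfer from 30 μM [32P]ATP to 200 μg/mL histone IIIS in 20 mM Hepes pH 7.5, 10 mM MgCl2, EGTA, CaCl2, phosphatidylserine, and diacylglycerol at the isozyme-dependent level giving half-maximal activation. 10 min at 30 °C, TCA stop, filter counting. No-lipid background subtracted.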

[2] = target: T1, Protein kinase C beta type; test: Evaluated against recombinant human Protein kinase C beta 2; method in brief: as §1
[3] = target: Protein kinase C gamma type (Homo sapiens, UniProt P05129); test: Evaluated against recombinant human Protein kinase C gamma; method in brief: as §1
[4] = target: Protein kinase C delta type (Homo sapiens, UniProt Q05655); test: Evaluated against recombinant human Protein kinase C delta; method in brief: as §1
Protein kinase C delta type, sequence (Q05655 whole entry): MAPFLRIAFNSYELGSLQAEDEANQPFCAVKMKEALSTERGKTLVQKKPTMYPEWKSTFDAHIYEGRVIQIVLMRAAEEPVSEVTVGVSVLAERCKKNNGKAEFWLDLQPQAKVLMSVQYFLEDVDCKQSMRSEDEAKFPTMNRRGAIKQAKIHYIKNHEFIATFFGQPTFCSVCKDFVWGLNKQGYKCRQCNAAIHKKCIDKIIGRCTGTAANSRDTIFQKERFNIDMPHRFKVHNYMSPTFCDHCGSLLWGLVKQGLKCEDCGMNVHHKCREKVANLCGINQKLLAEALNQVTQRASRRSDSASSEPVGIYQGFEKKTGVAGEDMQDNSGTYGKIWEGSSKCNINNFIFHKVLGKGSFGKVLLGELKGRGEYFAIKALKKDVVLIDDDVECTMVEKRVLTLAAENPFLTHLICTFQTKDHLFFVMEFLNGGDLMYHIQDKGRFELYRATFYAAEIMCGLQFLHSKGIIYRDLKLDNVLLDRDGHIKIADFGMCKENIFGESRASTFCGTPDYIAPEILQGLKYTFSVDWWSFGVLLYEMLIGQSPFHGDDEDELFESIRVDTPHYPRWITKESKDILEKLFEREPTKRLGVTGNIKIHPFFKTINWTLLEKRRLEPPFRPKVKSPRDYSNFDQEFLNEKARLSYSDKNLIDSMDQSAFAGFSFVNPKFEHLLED

[5] = target: Protein kinase C alpha type (Homo sapiens, UniProt P17252); test: Evaluated against recombinant human Protein kinase C alpha; method in brief: as §1
[6] = target: T2, Protein kinase C epsilon type (Homo sapiens, UniProt Q02156); test: Evaluated against recombinant human Protein kinase C epsilon; method in brief: as §1
T2 sequence (Q02156 whole entry): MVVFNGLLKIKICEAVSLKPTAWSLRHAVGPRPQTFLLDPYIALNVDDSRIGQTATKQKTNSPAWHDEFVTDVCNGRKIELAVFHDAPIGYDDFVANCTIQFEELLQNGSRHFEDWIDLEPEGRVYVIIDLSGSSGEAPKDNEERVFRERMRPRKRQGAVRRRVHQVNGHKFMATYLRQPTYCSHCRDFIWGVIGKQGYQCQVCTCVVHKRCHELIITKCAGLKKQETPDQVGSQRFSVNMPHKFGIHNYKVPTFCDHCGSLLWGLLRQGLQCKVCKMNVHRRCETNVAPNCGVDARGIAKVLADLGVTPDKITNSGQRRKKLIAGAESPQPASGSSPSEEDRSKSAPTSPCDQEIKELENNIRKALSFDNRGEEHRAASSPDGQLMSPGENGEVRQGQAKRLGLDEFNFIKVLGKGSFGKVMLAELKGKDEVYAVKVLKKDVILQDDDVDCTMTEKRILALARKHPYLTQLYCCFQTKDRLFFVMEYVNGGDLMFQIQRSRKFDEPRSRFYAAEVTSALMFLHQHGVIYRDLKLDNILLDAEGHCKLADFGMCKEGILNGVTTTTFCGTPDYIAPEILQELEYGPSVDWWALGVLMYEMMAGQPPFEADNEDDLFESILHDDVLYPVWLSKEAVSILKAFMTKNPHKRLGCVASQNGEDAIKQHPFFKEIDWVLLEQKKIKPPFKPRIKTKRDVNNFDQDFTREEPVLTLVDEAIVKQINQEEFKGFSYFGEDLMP

[7] = target: T3, Protein kinase C eta type (Homo sapiens, UniProt P24723); test: Evaluated against recombinant human Protein kinase C eta; method in brief: as §1
T3 sequence (P24723 whole entry): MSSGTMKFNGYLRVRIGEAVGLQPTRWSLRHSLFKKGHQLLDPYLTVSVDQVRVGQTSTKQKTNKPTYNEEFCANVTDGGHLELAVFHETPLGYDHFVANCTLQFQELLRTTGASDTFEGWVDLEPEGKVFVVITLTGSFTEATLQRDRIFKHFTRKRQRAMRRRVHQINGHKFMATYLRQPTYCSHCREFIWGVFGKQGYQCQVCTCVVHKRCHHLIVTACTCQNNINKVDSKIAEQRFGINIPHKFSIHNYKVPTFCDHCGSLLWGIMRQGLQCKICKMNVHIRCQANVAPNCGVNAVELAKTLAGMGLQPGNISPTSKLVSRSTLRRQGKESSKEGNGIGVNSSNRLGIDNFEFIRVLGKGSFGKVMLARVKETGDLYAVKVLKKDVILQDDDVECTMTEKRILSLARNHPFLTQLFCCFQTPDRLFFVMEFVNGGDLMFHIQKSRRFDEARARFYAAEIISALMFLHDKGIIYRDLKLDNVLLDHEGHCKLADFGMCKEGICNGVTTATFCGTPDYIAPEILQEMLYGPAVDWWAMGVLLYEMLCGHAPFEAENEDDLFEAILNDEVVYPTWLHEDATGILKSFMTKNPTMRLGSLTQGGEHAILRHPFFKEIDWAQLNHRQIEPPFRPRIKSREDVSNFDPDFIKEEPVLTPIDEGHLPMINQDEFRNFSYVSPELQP

[8] = Evaluated against bovine heart Protein Kinase A (PKA)
[9] = Inhibition of rat brain Casein kinase II
Method in brief: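 Casein kinase II isolated from rat brain homogenate; 20 mM Tris-HCl pH 7.5, 5 mM NaF, casein substrate, 10 mM MgCl2, 30 μM [γ-32P]ATP, inhibitor in DMSO. Room temperature 10 min, stopped with ice-cold TCA plus BSA; precipitate filtered onto glass fiber and β-counted.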

[10] = Inhibition of rat brain Ca 2+/Calmodulin dependent kinase
Method in brief: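 Ca2+/calmodulin kinase isolated from rat brain homogenate; 50 mM Tris-HCl pH 7.5, 5 mM β-mercaptoethanol, 400 μM EGTA, 700 μM CaCl2, 10 mM MgCl2, 200 μg/mL histone type HA, 30 μM [γ-32P]ATP, inhibitor in DMSO. Room temperature 10 min, ice-cold TCA plus BSA stop, precipitate filtered and β-counted.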

[11] = target: Proto-oncogene tyrosine-protein kinase Src (Homo sapiens, UniProt P12931); test: Inhibition of src Protein Tyrosine Kinase
Proto-oncogene tyrosine-protein kinase Src, sequence (P12931 2-536 limits assumed): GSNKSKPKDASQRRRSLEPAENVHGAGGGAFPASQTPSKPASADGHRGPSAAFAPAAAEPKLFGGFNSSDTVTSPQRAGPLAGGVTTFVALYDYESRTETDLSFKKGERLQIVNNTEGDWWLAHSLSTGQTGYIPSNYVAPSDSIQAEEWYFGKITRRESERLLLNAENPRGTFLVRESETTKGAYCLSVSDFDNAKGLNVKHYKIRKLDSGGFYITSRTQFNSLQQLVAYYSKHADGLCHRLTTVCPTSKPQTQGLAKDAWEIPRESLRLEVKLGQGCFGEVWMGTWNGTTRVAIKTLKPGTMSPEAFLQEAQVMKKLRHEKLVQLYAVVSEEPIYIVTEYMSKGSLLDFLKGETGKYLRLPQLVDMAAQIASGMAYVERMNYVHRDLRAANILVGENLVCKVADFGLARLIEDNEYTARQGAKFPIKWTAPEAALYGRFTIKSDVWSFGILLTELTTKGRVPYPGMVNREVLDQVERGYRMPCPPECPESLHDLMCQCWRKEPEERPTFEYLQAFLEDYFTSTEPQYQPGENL
Method in brief: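 p60src tyrosine kinase with Raytide peptide substrate, run by the supplier's protocol except that Triton X-100 replaced Brij 35.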

[12] = target: T3, Protein kinase C eta type; test: Inhibition of recombinant human Protein kinase C eta; method in brief: as §1
[13] = target: neutrophil superoxide release (Homo sapiens); test: Inhibition of neutrophil superoxide release

T1 sequence (P05771 whole entry): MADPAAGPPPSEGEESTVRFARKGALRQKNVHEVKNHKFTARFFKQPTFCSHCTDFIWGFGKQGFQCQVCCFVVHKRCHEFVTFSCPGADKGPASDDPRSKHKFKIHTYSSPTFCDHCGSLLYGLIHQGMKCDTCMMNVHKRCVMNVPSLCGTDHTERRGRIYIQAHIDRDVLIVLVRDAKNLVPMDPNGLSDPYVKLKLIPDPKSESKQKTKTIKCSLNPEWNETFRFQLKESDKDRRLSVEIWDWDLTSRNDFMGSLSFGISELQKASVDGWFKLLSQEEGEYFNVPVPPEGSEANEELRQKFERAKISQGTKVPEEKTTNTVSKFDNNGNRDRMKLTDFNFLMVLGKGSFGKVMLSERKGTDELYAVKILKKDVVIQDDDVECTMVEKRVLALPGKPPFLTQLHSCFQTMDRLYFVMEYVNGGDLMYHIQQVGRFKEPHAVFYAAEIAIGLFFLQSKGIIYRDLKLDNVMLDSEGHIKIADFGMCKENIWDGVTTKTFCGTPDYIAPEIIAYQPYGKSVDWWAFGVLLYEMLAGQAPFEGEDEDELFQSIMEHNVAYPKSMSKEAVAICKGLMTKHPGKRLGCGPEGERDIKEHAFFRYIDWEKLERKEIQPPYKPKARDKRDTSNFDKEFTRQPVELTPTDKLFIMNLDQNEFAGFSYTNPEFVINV

Row | SMILES | pIC50 [1] | pIC50 [2] | pIC50 [3] | pIC50 [4] | pIC50 [5] | pIC50 [6] | pIC50 [7] | pIC50 [8] | pIC50 [9] | pIC50 [10] | pIC50 [11] | IC50 [12] [nM] | IC50 [13] [nM]
1 | COC(=O)c1cccc(O)c1C(=O)c1c(O)cc(C(=O)OC2CCCC2Cc2ccc(O)cc2)cc1O (configuration not stated) | 7.00 | 7.05 | 5.77 | 7.30 | 5.85 | 5.35 | 7.40 | < 4.30 |  |  |  |  | 
2 | O=C(NCCOC(=O)c1cc(O)c(C(=O)c2c(O)cccc2C(=O)O)c(O)c1)c1ccc(O)cc1 | 5.35 | 5.12 | 5.18 | 6.39 | 4.96 | 4.89 | 6.64 | 5.08 |  |  |  |  | 
3 | O=C(OCC(Cc1ccc(O)cc1)NS(=O)(=O)c1ccccc1)c1cc(O)c(C(=O)c2c(O)cccc2C(=O)O)c(O)c1 (configuration not stated) | 6.66 | 7.52 | 6.66 | 7.40 | 6.96 | 6.49 | 7.70 | < 4.30 | < 4.30 | 4.49 | < 4.90 |  | 
4 | O=C(OCC(NS(=O)(=O)c1ccccc1)c1ccc(O)cc1)c1cc(O)c(C(=O)c2c(O)cccc2C(=O)O)c(O)c1 (configuration not stated) | 4.96 | 5.55 | 5.32 | 5.72 | < 4.30 | < 4.30 |  | < 4.30 |  |  |  | 3300 | 
5 | COC(=O)c1cccc(O)c1C(=O)c1c(O)cc(C(=O)OC2CNCC2Cc2ccc(O)cc2)cc1O (configuration not stated) | 6.96 | 6.60 | 6.42 | 7.00 | 5.66 |  | 6.30 |  |  |  |  |  | 
6 | O=C(N[C@@H]1CNCCC[C@H]1OC(=O)c1cc(O)c(C(=O)c2c(O)cccc2C(=O)O)c(O)c1)c1ccc(O)cc1 [BALANOL] |  |  |  | 7.70 |  |  |  | 7.40 |  | 7.52 | < 5.00 |  | 
7 | O=C(OC[C@@H](Cc1ccc(O)cc1)NS(=O)(=O)c1ccccc1)c1cc(O)c(C(=O)c2c(O)cccc2C(=O)O)c(O)c1 | 7.52 | 8.15 | 6.33 | 8.52 | 6.68 | 6.34 | 8.52 | < 4.30 |  |  |  |  | 
8 | COC(=O)c1cccc(O)c1C(=O)c1c(O)cc(C(=O)OC[C@@H](Cc2ccc(O)cc2)NS(=O)(=O)c2ccccc2)cc1O | 5.66 | 6.47 | 5.35 | 6.44 | 4.74 | 4.42 | > 7.30 | < 4.30 |  |  |  |  | 930
9 | O=C(OCC(Cc1ccc(O)cc1)NS(=O)(=O)c1ccc2ccccc2c1)c1cc(O)c(C(=O)c2c(O)cccc2C(=O)O)c(O)c1 (configuration not stated) | 5.55 | 5.74 | 5.57 | 5.59 | 5.49 | 4.41 | 4.46 | < 4.30 |  |  |  |  | 
10 | CS(=O)(=O)NC(COC(=O)c1cc(O)c(C(=O)c2c(O)cccc2C(=O)O)c(O)c1)Cc1ccc(O)cc1 (configuration not stated) | 6.66 | 6.37 | 5.30 | 6.39 | 4.64 | < 4.30 | 6.41 | < 4.30 |  |  |  |  | 
11 | CC(CCc1ccc(O)cc1)OC(=O)c1cc(O)c(C(=O)c2c(O)cccc2C(=O)O)c(O)c1 (configuration not stated) | 7.40 | 7.52 | 6.60 | 7.52 | 6.39 | 6.55 | 7.70 | < 4.30 | < 4.30 | < 4.30 |  |  | 
12 | O=C(NC1CNCCCC1OC(=O)c1cc(O)c(C(=O)c2c(O)cccc2C(=O)O)c(O)c1)c1ccc(O)cc1 (racemic) | 7.52 | 7.52 | 7.52 | 7.64 | 7.17 |  | 7.70 | 7.22 |  |  |  |  | 
13 | O=C(OCCCCc1ccc(O)cc1)c1cc(O)c(C(=O)c2c(O)cccc2C(=O)O)c(O)c1 | 6.02 | 6.43 | 5.85 | 6.54 | 5.48 | 4.52 | 6.60 | < 4.30 |  |  |  |  | 
14 | O=C(OC1CNCC1Cc1ccc(O)cc1)c1cc(O)c(C(=O)c2c(O)cccc2C(=O)O)c(O)c1 (configuration not stated) | 8.00 | 7.52 | 7.40 | 8.30 | 6.59 | 5.74 | 7.70 |  |  |  |  |  | 
15 | O=C(NC(COC(=O)c1cc(O)c(C(=O)c2c(O)cccc2C(=O)O)c(O)c1)Cc1ccc(O)cc1)c1ccccc1 (configuration not stated) |  | 5.55 |  | 4.66 | 4.35 | < 4.30 | 4.74 | < 4.30 |  |  |  |  | 
16 | O=C(OC[C@H](Cc1ccc(O)cc1)NS(=O)(=O)c1ccccc1)c1cc(O)c(C(=O)c2c(O)cccc2C(=O)O)c(O)c1 | 6.64 | 7.70 | 5.59 | 7.52 | 5.72 | 5.64 | 7.70 | < 4.30 |  |  |  |  | 
17 | O=C(OC1CCCC1Oc1ccc(O)cc1)c1cc(O)c(C(=O)c2c(O)cccc2C(=O)O)c(O)c1 (configuration not stated) | 7.70 | 7.70 | 6.60 | 7.70 | 6.66 | 6.62 | 8.00 | < 4.30 |  |  |  |  | 
18 | O=C(OC1CCCC1Cc1ccc(O)cc1)c1cc(O)c(C(=O)c2c(O)cccc2C(=O)O)c(O)c1 (stereo in doubt; 20b) | 7.70 | 7.70 | 6.89 | 7.52 | 6.80 | 6.30 | 8.00 |  |  |  |  |  | 
19 | Cc1ccc(S(=O)(=O)N2CCC[C@@H](OC(=O)c3cc(O)c(C(=O)c4c(O)cccc4C(=O)O)c(O)c3)[C@H](NC(=O)c3ccc(O)cc3)C2)cc1 | 7.15 | 7.70 | 5.46 | 5.38 | 5.21 | 4.82 | 7.00 | < 3.82 |  |  |  |  | 
20 | O=C(NC(COC(=O)c1cc(O)c(C(=O)c2c(O)cccc2C(=O)O)c(O)c1)Cc1ccc(O)cc1)c1ccc(O)cc1 (configuration not stated) | 5.44 | 5.52 | 5.54 | 6.09 | 4.74 | < 4.30 | 5.64 | < 4.30 |  |  |  |  | 
21 | O=C(OCCCc1ccc(O)cc1)c1cc(O)c(C(=O)c2c(O)cccc2C(=O)O)c(O)c1 | 6.68 | 6.57 | 6.08 | 6.89 | 5.72 | 5.39 | > 7.30 | < 4.30 |  |  |  |  | 
22 | O=C(NC1CCCC1OC(=O)c1cc(O)c(C(=O)c2c(O)cccc2C(=O)O)c(O)c1)c1ccc(O)cc1 (configuration not stated) | 7.40 | 7.30 | 8.00 | 9.05 | 7.40 | 7.30 | 9.22 |  |  |  |  |  | 
23 | CN(C)C(COC(=O)c1cc(O)c(C(=O)c2c(O)cccc2C(=O)O)c(O)c1)Cc1ccc(O)cc1 (configuration not stated) | 6.06 | 6.30 | 5.38 | 6.57 | 5.40 | 4.52 | 5.85 | < 4.30 |  |  |  |  | 
24 | COC(=O)c1cccc(O)c1C(=O)c1c(O)cc(C(=O)OCCCc2ccc(O)cc2)cc1O | 6.34 | 6.12 | 5.39 | 6.52 | 5.11 |  | 6.77 |  |  |  |  |  | 
25 | O=C(OCC(COc1ccc(O)cc1)NS(=O)(=O)c1ccccc1)c1cc(O)c(C(=O)c2c(O)cccc2C(=O)O)c(O)c1 (configuration not stated) | 5.80 | 6.08 | 5.80 | 6.66 | 4.74 | 4.33 | 6.30 | < 4.30 |  |  |  |  | 
